According to ChEMBL document CHEMBL3297713, “Discovery, optimization, and biological evaluation of 5-(2-(trifluoromethyl)phenyl)indazoles as a novel class of transient receptor potential A1 (TRPA1) antagonists” (J Med Chem, 2014):
Values belong to the compound of their own block, whether it stands above or below them.

Experiments:
[1] = Cmax in Wistar rat at 10 mg/kg, po; format: ADME, organism-based; design: dose 10 mg/kg, route oral; conditions: in vivo
Outline: (§1)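 Male Wistar rats dosed orally at 10 mg/kg as a suspension in 0.5% methylcellulose/0.5% Tween80.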

[2] = system: CHO-K1; assay: Selectivity ratio of IC50 for human TRPM8 expressed in CHOK1 cells to IC50 for human TRPA1 expressed in CHO-TREX cells; format: cell-based
Outline: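 FLIPR calcium-flux antagonist assays with Fluo4-AM loading (90 min, room temperature) in HBSS/20 mM HEPES/2.5 mM probenecid/0.1% BSA. Compound added 10 min before agonist at EC80: 40 µM menthol for CHO-K1 hTRPM8; for tetracycline-induced (0.5 µg/mL) CHO-TREX hTRPA1, 30 µM cinnamaldehyde, 2.5 µM AITC or 5 nM dibenzoxazepine carboxamide. Response is maximum minus minimum. IC50s come from sigmoidal fits of triplicate means.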

[3] = Volume of distribution at steady state in Wistar rat at 1 mg/kg, iv; format: ADME, organism-based; design: dose 1 mg/kg, route intravenous; conditions: in vivo, read-out: Vdss
Outline: (§2)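 Wistar rats given 1 mg/kg i.v. as a solution in 75% PEG200/25% D5W.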

[4] = system: CHO-K1; assay: Selectivity ratio of IC50 for human TRPV1 expressed in CHOK1 cells to IC50 for human TRPA1 expressed in CHO-TREX cells; format: cell-based
Outline: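 Stable hTRPV1 CHO-K1 and tetracycline-induced (0.5 µg/mL) hTRPA1 CHO-TREX cells were loaded with Fluo4-AM for 90 min at room temperature and read on FLIPR. Antagonist preincubation was 10 min before EC80 agonist: capsaicin 40 nM (TRPV1); cinnamaldehyde 30 µM, AITC 2.5 µM or dibenzoxazepine carboxamide 5 nM (TRPA1). Buffer contained probenecid and BSA. IC50s were fitted from triplicate means of max−min calcium signal.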

[5] = Clearance in Wistar rat at 1 mg/kg, iv; format: ADME, organism-based; design: dose 1 mg/kg, route intravenous; conditions: in vivo; outline: as §2
[6] = target: Transient receptor potential cation channel subfamily V member 1 (Homo sapiens, UniProt Q8NER1); assay: Antagonist activity at human TRPV1 expressed in CHOK1 cells assessed as inhibition of capsaicin-induced calcium flux incubated 10 mins prior to capsaicin addition by FLIPR assay relative to control; format: cell-based, CHO-K1
[7] = target: T1, Transient receptor potential cation channel subfamily V member 3 (Homo sapiens) (UniProt Q8NET8); assay: (§3) Antagonist activity at human TRPV3 expressed in CHOK1 cells assessed as inhibition of 2-APB-induced calcium flux incubated 10 mins prior to 2-APB addition by FLIPR assay relative to control; format: cell-based; design: concentration or dose not given beside the values; conditions: CHO-K1
T1 sequence (whole entry): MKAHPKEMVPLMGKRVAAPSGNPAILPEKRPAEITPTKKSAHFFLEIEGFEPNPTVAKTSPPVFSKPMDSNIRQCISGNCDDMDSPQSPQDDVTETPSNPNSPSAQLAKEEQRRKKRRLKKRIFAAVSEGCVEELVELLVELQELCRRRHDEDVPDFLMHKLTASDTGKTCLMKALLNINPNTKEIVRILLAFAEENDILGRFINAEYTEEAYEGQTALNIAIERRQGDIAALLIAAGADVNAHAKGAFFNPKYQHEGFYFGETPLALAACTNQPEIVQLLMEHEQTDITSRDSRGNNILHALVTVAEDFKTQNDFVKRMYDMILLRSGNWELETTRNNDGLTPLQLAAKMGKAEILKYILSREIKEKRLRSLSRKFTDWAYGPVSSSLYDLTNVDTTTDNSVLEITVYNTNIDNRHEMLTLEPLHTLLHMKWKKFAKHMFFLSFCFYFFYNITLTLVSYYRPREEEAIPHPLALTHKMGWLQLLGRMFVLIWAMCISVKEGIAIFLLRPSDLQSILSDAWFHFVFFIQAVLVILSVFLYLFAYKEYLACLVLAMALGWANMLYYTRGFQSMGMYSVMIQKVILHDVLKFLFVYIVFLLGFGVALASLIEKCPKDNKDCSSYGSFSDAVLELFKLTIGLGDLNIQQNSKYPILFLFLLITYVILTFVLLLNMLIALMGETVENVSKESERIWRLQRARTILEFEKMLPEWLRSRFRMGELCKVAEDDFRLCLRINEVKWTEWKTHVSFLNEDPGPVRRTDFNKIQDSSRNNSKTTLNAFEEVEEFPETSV

[8] = target: T2, Transient receptor potential cation channel subfamily V member 3 (Homo sapiens, UniProt Q8NET8); assay: as §3; format: cell-based, CHO-K1
T2 sequence (Q8NET8 whole entry): T1 sequence (whole entry)

[9] = target: Transient receptor potential cation channel subfamily M member 8 (Homo sapiens, UniProt Q7Z2W7); assay: Antagonist activity at human TRPM8 expressed in CHOK1 cells assessed as inhibition of menthol-induced calcium flux incubated 10 mins prior to menthol addition by FLIPR assay relative to control; format: cell-based, CHO-K1
[10] = Half life in Wistar rat at 1 mg/kg, iv; format: ADME, organism-based; design: dose 1 mg/kg, route intravenous; conditions: in vivo; outline: as §2
[11] = target: T3, Transient receptor potential cation channel subfamily A member 1 (Homo sapiens, UniProt O75762); assay: Antagonist activity at human TRPA1 expressed in CHO-TREX cells assessed as inhibition of cinnamaldehyde-induced calcium flux incubated 10 mins prior to cinnamaldehyde addition by FLIPR assay relative to control; format: cell-based
Outline: (§4)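 TRPA1-expressing CHO-TREX cells, channel expression induced with tetracycline (0.5 µg/mL human, 1 µg/mL mouse or rat). Cells loaded with Fluo4-AM for 90 min at room temperature, washed, then test agent added in HBSS/20 mM HEPES/2.5 mM probenecid/0.1% BSA. Agonist added 10 min later at EC80: human cinnamaldehyde 30 µM, AITC 2.5 µM, dibenzoxazepine-carboxamide 5 nM; rat and mouse cinnamaldehyde 40 µM. FLIPR calcium flux; mean of triplicates fitted to sigmoidal dose-response curves.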

[12] = target: Transient receptor potential cation channel subfamily A member 1 (Rattus norvegicus) (UniProt Q6RI86); assay: (§5) Antagonist activity at rat TRPA1 expressed in CHO-TREX cells assessed as inhibition of cinnamaldehyde-induced calcium flux incubated 10 mins prior to cinnamaldehyde addition by FLIPR assay relative to control; format: cell-based; design: concentration or dose not given beside the values; outline: as §4
[13] = target: Transient receptor potential cation channel subfamily A member 1 (Rattus norvegicus, UniProt Q6RI86); assay: as §5; format: cell-based; outline: as §4
[14] = Tmax in Wistar rat at 10 mg/kg, po; format: ADME, organism-based; design: dose 10 mg/kg, route oral; conditions: in vivo; outline: as §1
[15] = Oral bioavailability in Wistar rat at 10 mg/kg; format: ADME, organism-based; conditions: in vivo; outline: as §1
[16] = system: CHO-K1; assay: Selectivity ratio of IC50 for human TRPV3 expressed in CHOK1 cells to IC50 for human TRPA1 expressed in CHO-TREX cells; format: cell-based
Outline: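 Calcium influx was measured by FLIPR in Fluo4-AM-loaded cells: hTRPV3 CHO-K1 challenged with 40 µM 2-APB, and hTRPA1 CHO-TREX (0.5 µg/mL tetracycline) challenged with 30 µM cinnamaldehyde, 2.5 µM AITC or 5 nM dibenzoxazepine carboxamide, all at EC80. Compounds were added 10 min ahead of agonist in HEPES-buffered HBSS with probenecid. Sigmoidal curves were fitted to triplicate means.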

[17] = AUC in Wistar rat at 10 mg/kg, po; format: ADME, organism-based; design: dose 10 mg/kg, route oral; conditions: plasma; outline: as §1
[18] = target: Transient receptor potential cation channel subfamily A member 1 (Mus musculus) (UniProt Q8BLA8); assay: (§6) Antagonist activity at mouse TRPA1 expressed in CHO-TREX cells assessed as inhibition of cinnamaldehyde-induced calcium flux incubated 10 mins prior to cinnamaldehyde addition by FLIPR assay relative to control; format: cell-based; design: concentration or dose not given beside the values; outline: as §4
[19] = target: Transient receptor potential cation channel subfamily A member 1 (Mus musculus, UniProt Q8BLA8); assay: as §6; format: cell-based; outline: as §4
[20] = target: T3, Transient receptor potential cation channel subfamily A member 1; assay: Antagonist activity at TRPA1 (unknown origin)
Outline: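 TRPA1 expressed in CHO-TREX cells, induced with tetracycline (0.5 µg/mL for human, 1 µg/mL for mouse or rat). Cells loaded with Fluo4-AM for 90 min at room temperature, then washed. Antagonist added 10 min before an EC80 agonist in HBSS/20 mM HEPES, 2.5 mM probenecid, 0.1% BSA. Calcium flux read by FLIPR. IC50 taken from sigmoidal curves of triplicate means.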

T3 sequence (O75762 whole entry): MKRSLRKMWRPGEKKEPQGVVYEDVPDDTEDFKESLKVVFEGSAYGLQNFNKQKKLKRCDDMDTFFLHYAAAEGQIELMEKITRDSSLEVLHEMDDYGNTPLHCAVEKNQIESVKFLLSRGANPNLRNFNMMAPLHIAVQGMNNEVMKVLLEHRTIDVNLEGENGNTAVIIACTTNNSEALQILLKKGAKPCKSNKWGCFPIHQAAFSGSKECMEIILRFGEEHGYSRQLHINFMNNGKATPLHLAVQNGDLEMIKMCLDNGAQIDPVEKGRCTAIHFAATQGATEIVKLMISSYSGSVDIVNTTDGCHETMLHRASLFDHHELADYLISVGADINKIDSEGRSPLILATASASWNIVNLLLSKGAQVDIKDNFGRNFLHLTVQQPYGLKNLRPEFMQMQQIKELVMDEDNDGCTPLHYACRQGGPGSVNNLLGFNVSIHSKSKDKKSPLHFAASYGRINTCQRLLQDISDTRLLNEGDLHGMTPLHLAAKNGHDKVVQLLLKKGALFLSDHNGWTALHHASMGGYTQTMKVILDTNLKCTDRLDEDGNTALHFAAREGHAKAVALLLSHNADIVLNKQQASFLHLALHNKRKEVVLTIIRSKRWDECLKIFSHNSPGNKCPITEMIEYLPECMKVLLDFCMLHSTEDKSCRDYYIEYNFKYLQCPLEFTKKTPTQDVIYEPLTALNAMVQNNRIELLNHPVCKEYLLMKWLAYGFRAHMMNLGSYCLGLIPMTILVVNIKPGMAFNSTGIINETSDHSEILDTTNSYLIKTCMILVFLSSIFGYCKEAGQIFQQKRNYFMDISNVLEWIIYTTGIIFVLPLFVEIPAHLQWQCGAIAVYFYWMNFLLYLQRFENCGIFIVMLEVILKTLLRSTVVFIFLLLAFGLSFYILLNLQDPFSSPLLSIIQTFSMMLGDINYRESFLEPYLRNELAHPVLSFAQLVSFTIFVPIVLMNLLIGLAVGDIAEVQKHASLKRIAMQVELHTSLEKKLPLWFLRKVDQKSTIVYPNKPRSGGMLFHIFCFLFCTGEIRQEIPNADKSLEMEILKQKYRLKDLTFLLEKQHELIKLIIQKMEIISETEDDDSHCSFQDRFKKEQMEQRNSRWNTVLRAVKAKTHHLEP
Transient receptor potential cation channel subfamily V member 1, sequence (Q8NER1 whole entry): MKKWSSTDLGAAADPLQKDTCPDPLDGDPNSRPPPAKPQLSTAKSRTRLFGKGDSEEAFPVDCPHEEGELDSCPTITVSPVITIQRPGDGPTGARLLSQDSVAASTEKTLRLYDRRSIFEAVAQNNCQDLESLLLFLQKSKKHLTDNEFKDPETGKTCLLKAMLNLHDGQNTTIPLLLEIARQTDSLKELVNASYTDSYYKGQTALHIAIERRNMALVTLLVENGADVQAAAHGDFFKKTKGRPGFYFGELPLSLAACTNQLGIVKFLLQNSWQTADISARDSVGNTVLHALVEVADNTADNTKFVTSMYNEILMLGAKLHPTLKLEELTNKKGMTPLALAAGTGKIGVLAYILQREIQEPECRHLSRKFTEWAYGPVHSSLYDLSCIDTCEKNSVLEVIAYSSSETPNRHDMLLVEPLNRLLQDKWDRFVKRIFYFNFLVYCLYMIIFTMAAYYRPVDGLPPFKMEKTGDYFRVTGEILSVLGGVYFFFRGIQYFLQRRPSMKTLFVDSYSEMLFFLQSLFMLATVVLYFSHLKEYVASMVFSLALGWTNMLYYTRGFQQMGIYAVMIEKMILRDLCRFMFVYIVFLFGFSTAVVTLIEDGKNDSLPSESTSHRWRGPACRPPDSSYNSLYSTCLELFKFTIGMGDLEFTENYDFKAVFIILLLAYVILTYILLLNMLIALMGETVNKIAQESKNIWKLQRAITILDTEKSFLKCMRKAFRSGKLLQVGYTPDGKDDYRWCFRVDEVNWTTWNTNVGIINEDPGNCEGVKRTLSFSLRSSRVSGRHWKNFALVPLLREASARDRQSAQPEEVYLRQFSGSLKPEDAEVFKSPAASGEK
Transient receptor potential cation channel subfamily A member 1 (Rattus norvegicus, UniProt Q6RI86), sequence (Q6RI86 whole entry): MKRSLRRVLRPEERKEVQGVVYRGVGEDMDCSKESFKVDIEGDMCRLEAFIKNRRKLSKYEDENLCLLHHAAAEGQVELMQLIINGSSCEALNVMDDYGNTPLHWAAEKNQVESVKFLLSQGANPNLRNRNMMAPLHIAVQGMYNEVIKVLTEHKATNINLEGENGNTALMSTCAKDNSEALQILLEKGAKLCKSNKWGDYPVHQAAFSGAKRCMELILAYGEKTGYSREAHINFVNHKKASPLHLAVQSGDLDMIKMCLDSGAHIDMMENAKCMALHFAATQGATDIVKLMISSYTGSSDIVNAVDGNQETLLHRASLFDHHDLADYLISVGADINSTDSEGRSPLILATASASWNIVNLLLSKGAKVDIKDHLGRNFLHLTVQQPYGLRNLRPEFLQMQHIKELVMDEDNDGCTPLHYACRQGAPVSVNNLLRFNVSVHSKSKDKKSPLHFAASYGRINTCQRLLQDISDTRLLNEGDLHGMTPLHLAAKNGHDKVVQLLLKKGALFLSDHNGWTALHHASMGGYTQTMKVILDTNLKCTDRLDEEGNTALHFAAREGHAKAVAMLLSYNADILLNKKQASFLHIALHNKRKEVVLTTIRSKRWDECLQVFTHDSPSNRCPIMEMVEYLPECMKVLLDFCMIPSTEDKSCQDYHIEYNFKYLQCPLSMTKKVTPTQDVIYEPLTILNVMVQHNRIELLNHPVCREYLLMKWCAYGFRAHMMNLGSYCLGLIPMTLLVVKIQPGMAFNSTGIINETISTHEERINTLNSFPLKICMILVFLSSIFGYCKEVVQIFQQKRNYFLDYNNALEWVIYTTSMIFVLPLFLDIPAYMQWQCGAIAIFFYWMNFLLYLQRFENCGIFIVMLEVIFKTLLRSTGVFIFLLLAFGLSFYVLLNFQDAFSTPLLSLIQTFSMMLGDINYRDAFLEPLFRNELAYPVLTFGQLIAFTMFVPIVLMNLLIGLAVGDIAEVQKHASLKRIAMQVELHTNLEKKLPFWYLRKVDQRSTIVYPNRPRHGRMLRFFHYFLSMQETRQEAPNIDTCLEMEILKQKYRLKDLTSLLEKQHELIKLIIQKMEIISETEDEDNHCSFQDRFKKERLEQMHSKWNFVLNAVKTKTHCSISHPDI
Transient receptor potential cation channel subfamily A member 1 (Rattus norvegicus), sequence (Q6RI86 whole entry): as above
Transient receptor potential cation channel subfamily A member 1 (Mus musculus, UniProt Q8BLA8), sequence (Q8BLA8 whole entry): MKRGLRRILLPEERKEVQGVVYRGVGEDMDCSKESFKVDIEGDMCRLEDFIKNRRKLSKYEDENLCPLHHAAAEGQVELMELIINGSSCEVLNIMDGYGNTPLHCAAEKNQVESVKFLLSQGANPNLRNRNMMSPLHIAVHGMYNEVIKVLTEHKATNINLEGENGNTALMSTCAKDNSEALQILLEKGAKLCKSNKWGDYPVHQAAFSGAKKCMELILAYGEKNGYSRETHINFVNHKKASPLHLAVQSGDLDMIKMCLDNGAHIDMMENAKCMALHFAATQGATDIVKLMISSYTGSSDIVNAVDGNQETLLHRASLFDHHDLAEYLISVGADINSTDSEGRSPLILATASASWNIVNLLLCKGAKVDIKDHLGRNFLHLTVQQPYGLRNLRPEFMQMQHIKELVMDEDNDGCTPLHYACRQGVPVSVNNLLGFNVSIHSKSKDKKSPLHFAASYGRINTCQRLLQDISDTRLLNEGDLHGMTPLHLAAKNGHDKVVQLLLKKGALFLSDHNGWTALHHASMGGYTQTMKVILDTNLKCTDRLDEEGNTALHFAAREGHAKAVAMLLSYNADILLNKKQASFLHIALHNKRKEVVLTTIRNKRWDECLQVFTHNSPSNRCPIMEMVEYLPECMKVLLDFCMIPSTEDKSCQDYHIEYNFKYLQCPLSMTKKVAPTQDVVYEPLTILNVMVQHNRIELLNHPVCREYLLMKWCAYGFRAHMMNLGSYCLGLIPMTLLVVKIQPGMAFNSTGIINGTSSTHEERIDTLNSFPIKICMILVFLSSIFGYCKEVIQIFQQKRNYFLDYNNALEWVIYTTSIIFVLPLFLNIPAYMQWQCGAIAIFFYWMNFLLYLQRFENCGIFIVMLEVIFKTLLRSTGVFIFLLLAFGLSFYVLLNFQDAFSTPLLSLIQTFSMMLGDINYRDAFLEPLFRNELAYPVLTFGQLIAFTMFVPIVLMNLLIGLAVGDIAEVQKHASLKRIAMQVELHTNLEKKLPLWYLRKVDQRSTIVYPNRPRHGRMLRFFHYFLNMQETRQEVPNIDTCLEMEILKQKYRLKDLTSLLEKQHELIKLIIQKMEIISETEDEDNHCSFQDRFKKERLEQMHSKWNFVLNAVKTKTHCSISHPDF
Transient receptor potential cation channel subfamily A member 1 (Mus musculus), sequence (Q8BLA8 whole entry): as above

Cmax [1]: 2000 nM
Vd [3]: 3.6 L/kg
clearance [5]: 35.5 mL/min/kg
IC50 [6]: > 30000 nM
inhibition ([6]; CHO-K1): 35%
inhibition [7]: 35%
IC50 [8]: > 30000 nM
IC50 [9]: 10900 nM
inhibition ([9]; CHO-K1): 100%
half-life [10]: 6.6 h
IC50 [11]: 26 nM
inhibition [11]: 98%
inhibition [12]: 99%
IC50 [13]: 99 nM
Tmax [14]: 0.8 h
bioavailability [15]: 50%
AUC [17]: 8.2 µM·h
inhibition [18]: 100%
IC50 [19]: 161 nM
Structure (SMILES): COc1cc2[nH]ncc2cc1-c1ccccc1C(F)(F)F
Ratio IC50 [2]: > 100
Ratio IC50 [4]: > 100
Ratio IC50 [16]: > 100

IC50 [20]: 2300 nM
Structure (SMILES): CC(C)c1ccc(NC(=O)Cn2cnc3c2c(=O)n(C)c(=O)n3C)cc1
